The source of these data is ChEMBL document CHEMBL1152579, “Substrate specificity effects of lipoxygenase products and inhibitors on soybean lipoxygenase-1” (Bioorg Med Chem, 2009).

Where a name gives a salt, the structure may show the parent alone.

The target of assay [1] is T1, Seed linoleate 13S-lipoxygenase-1 (Glycine max) (UniProt P08170).
T1 sequence (whole entry): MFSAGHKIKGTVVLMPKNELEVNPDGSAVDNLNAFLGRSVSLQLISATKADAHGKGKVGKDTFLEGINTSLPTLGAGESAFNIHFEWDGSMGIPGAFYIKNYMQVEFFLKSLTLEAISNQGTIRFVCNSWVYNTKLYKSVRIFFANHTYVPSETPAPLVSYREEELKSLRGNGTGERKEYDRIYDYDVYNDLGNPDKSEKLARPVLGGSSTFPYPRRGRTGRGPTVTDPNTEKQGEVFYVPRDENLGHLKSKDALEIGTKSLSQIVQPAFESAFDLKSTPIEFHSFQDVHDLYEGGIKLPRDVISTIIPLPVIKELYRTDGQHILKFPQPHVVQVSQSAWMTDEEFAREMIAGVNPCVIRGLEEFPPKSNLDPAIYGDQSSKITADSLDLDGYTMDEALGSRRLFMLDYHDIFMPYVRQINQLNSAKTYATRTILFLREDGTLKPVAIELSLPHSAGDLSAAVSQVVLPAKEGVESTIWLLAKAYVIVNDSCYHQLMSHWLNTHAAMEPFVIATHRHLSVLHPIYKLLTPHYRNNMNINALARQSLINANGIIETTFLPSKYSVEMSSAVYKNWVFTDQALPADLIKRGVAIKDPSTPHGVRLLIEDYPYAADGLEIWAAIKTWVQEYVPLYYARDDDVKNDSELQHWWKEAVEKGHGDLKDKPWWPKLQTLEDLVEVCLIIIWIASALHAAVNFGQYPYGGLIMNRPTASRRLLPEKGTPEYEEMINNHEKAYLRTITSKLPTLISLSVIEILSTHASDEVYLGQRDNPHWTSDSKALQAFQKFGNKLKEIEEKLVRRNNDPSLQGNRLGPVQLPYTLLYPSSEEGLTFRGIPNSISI
The assay can be described thus: Mixed-type inhibition of soybean LO1 assessed as increase in arachidonic acid/linoleic acid ratio at 30 uM by substrate specificity assay.

Assay [2] has as its target T1, Seed linoleate 13S-lipoxygenase-1 (Glycine max). The assay can be described thus: Mixed-type inhibition of soybean LO1 assessed as increase in arachidonic acid/linoleic acid ratio at 65 uM by substrate specificity assay.
Assay [3] shares this target. The experiment in a line: Inhibition of soybean LO1 assessed as increase in non-endogenous arachidonic acid/linoleic acid maximal ratio by substrate specificity assay. The procedure, abridged: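 Inhibitor titrated into competitive substrate-capture reactions: sLO-1 with 1:1 AA:LA at 1 μM total substrate, 100 mM borate pH 9.2, 22 °C. Product ratio was measured by HPLC at each concentration. The change in (kcat/KM)AA/(kcat/KM)LA ratio was plotted against inhibitor concentration and fit to a saturation curve, giving the maximal ratio at saturation.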

Assay [4] addresses T2, Seed linoleate 13S-lipoxygenase-1 (Glycine max, UniProt P08170).
T2 sequence (P08170 whole entry): T1 sequence (whole entry)
The assay can be described thus: Binding affinity to allosteric site of soybean LO1.

In assay [5] the target is T1, Seed linoleate 13S-lipoxygenase-1 (Glycine max). The experiment in a line: Mixed-type inhibition of soybean LO1 assessed as increase in arachidonic acid/linoleic acid ratio at 13 uM by substrate specificity assay.
The target is the same in assay [6]. The assay can be described thus: Allosteric inhibition of soybean LO1 assessed as increase in arachidonic acid/linoleic acid ratio at 1 uM by substrate specificity assay.
Assay [7] has as its target T2, Seed linoleate 13S-lipoxygenase-1. The assay can be described thus: Binding affinity to soybean LO1.
Assay [8] addresses T1, Seed linoleate 13S-lipoxygenase-1 (Glycine max). The assay can be described thus: Competitive inhibition of soybean LO1 assessed as increase in arachidonic acid/linoleic acid ratio at 5 uM by substrate specificity assay.
Assay [9] has the same target. The experiment in a line: Allosteric inhibition of soybean LO1 assessed as increase in arachidonic acid/linoleic acid ratio at 0.5 uM by substrate specificity assay.
Assay [10] has the same target. The experiment in a line: Allosteric inhibition of soybean LO1 assessed as increase in arachidonic acid/linoleic acid ratio at 10 uM by substrate specificity assay.
Assay [11] shares this target. The experiment in a line: Allosteric inhibition of soybean LO1 assessed as increase in arachidonic acid/linoleic acid ratio at 1 uM by substrate specificity assay.
Assay [12] has the same target. The experiment in a line: Allosteric inhibition of soybean LO1 assessed as increase in arachidonic acid/linoleic acid ratio at 5 uM by substrate specificity assay.

As to `CCCCCC/C=C\CCCCCCCCOS(=O)(=O)O`, the Ratio was determined as 3 in assay [1], 4 in [2], 7.4 in assay [3] and 2.3 in assay [5]. In assay [4], this compound returned an inhibition constant Ki of 140 µM.
For `CCCCCCCC/C=C\CCCCCCCCOS(=O)(=O)O` [OLEYL SULFATE], the Ratio in assay [6] stood at 3.2; in assay [8] it was 4.7; in assay [9], 2.5; in assay [10], 4.8; in [11] it was 3.2; in assay [3], 5.4. Further, the Ratio in [12] turned out to be 4.8. This compound registered a Ki in [7] of 0.7 µM.
